Assay outcomes (PubChem)
Most compounds without a hit are left out; they make up all but 1.5% or so of the library.
NR1D1 modulator = modulates human Rev-erb alpha binding to DNA. P20393. Rev-erbα–FITC-DNA binding, fluorescence polarization, 90 min. 370,000 tested, 0.79% active. activity, % at 10 µM;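 active means activity above about 14%, limit read from the data; passing the limit was not always enough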
Target sequence (P20393 whole entry, looked up): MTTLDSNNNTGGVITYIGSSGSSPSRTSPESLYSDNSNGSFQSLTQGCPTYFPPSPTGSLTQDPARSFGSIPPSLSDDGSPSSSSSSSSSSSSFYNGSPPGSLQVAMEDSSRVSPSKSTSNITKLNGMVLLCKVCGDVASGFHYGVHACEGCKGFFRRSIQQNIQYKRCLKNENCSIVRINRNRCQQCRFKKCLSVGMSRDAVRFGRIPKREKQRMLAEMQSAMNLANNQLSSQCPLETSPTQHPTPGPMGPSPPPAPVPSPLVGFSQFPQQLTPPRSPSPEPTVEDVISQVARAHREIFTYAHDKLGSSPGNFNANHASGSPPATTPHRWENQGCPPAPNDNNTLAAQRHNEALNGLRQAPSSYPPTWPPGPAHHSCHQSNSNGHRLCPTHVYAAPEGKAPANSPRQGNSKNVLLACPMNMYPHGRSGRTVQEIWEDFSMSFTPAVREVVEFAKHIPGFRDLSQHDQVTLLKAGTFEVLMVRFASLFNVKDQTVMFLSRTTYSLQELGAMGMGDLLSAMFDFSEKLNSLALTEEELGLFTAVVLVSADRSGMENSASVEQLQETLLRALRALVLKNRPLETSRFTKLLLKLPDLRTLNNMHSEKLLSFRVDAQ
NR2E3 ag-1 = agonists of human NR2E3 nuclear receptor; Q9Y5X4; CHO-S Gal4-NCOR/VP16-NR2E3 two-hybrid, luciferase; inhibition of corepressor binding, % at 3.98 µM; 360,000 tested, 0.35% active; AID 602229;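 active means inhibition above the mean of all tested compounds plus 3 SD, cut at about 70% in these data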;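 further: higher means lower luciferase signal from less NR2E3 corepressor binding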
NR2E3 ag-2 = agonists of human nuclear receptor NR2E3; Q9Y5X4; GST-NR2E3/biotin-RetCOR TR-FRET, 1536-well; inhibition of corepressor binding, % at 4.78 µM; 320,000 tested, 0.12% active;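 active means percent inhibition above the cutoff of mean plus 3 SD of all tested compounds, set per screening campaign, cut at about 20% in these data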
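System: GST-tagged NR2E3 plus biotinylated RetCOR corepressor; Buffer or medium: pH 7.5 Tris-based buffer; Probe or stimulus: RetCOR corepressor, biotinylated, 7 nM; Doses: compound at 4.8 µM, single dose; Schedule: 5 h incubation at 4 °C; Technique: time-resolved FRET; Evaluation: percent inhibition of TR-FRET ratio; Replication: one well per compound, singlicate testing.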
PG9 Ab binder = binds the HIV-1 gp120 antibody PG9; inhibition, % at 6.7 µM; TR-FRET gp120-PG9 antibody binding; AID 624416; 360,000 tested, 0.43% active; in the data active means inhibition above about 8.5%
Rev-erbA confirm = confirmation of modulators of human Rev-erb alpha DNA binding | shares compounds with NR1D1 modulator | Rev-erb alpha FITC-DNA binding, fluorescence polarization, 90 min | activation, % at 25 µM | 3,000 tested, 61% active;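 active means activation at or above a set limit, or at least 3 SD above the negative control mean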
RORg counter = affects RORgamma DNA binding in a Rev-erb alpha counter-screen | shares compounds with NR1D1 modulator | purified RORgamma protein-FITC-DNA binding, fluorescence polarization | IC50, µM | 910 tested, 8% active | AID 1259320;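 active means Compounds whose fitted half-maximal concentration for disrupting protein-DNA binding is below 10 micromolar; the record names Rev-erb in its text, so the target is in doubt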
Each line names hits and unclear results; the compound was inactive in the other large screens (follow-up assays come after a bar, where shown).

Cc1nnc(NC(=O)c2sc3ccccc3c2Cl)s1	none
O=S1(=O)c2ccc(Br)cc2OC[C@@H](Cc2ccccc2)N1Cc1cn(Cc2ccccc2)nn1	none (no result: NR2E3 ag-1, NR2E3 ag-2, PG9 Ab binder)
Cc1cc2c(=O)oc(-c3ccc(Br)cc3)nc2s1	NR1D1 modulator 31.0 | Rev-erbA confirm inactive
CCc1nnc(NC(=O)CSc2nc3c(cc2C#N)CCC3)s1	NR1D1 modulator 29 | Rev-erbA confirm 31
COc1ccc(Cn2ccc3ccc(-c4ccc5ccn(C(=O)c6cccc(OC)c6)c5c4)cc32)cc1	NR1D1 modulator 38 (no result: NR2E3 ag-1, NR2E3 ag-2, PG9 Ab binder) | Rev-erbA confirm 71 | RORg counter inactive
CC(C)(C)c1ccc(SC2=C[C@@]3(O)CC[C@@H](O)[C@@](Sc4ccc(C(C)(C)C)cc4)(C2=O)[C@H]3O)cc1	NR1D1 modulator 33.3 (no result: NR2E3 ag-2) | Rev-erbA confirm 20.5
COc1ccc(Cn2c(-c3ccccc3C)nc3c(c(=O)c4ccccc4n3C)c2=O)cc1	NR1D1 modulator 44.6 | Rev-erbA confirm inactive
COC(=O)c1ccc(Cn2ccc3ccc(-c4ccc5ccn(C(=O)c6ccccc6C)c5c4)cc32)cc1	NR1D1 modulator 30 (no result: NR2E3 ag-1, NR2E3 ag-2, PG9 Ab binder) | Rev-erbA confirm 42 | RORg counter inactive
Cn1c(/C(C#N)=C(\O)c2ccc(Br)s2)nc2ccccc21	NR1D1 modulator 39.5 | Rev-erbA confirm inactive
O=C(CCCC(=O)OCC(=O)c1cccs1)Nc1ccc(Oc2ccccc2)cc1	NR1D1 modulator 68.3 | Rev-erbA confirm 48.0 | RORg counter inactive
CCOc1ccc(CCNC(=O)COC(=O)C2=NNC(=O)CC2)cc1OCC	none
C=C1C(=O)[C@@]23[C@H](O)C[C@@H]4C(C)(C)CC[C@H](O)[C@]4(C)[C@@H]2C[C@H](O)[C@@H]1[C@H]3O	none
COc1ccc(-c2ccc(-c3noc(-c4ccccc4C)n3)c(OC)n2)cc1	NR1D1 modulator 40.0 | Rev-erbA confirm inactive
CC(=O)N1CCc2c(sc(NC(=O)C3CC3)c2-c2nc3ccccc3s2)C1	NR1D1 modulator 169.8 | Rev-erbA confirm inactive
CCC(C)(C)n1nnnc1CN1CCN(c2nc3cc(OC)ccc3cc2C#N)CC1	NR1D1 modulator 56.3 | Rev-erbA confirm inactive
OC[C@@H]1CN(Cc2ccccc2)C[C@H](n2cnc3c(NC4CC4)ncnc32)O1	none (no result: NR2E3 ag-2)
O=C(c1ccc(N2CCCCC2)c([N+](=O)[O-])c1)N1CCN(S(=O)(=O)c2ccccc2)CC1	none
Cc1ccc(C(=O)OCC(=O)c2c[nH]c3ccccc23)cc1	none
COC(=O)c1ccc(Cn2ccc3ccc(-c4ccc5ccn(C(=O)c6ccccc6)c5c4)cc32)cc1	none (no result: NR2E3 ag-1, NR2E3 ag-2, PG9 Ab binder)
C#CCNC(=O)C[C@H]1C[C@@]2(C(=O)OC)C(=C[C@H](COCc3ccccc3)O[C@@H]2C)N(Cc2cccc3ccccc23)C1=O	none (no result: NR2E3 ag-1, NR2E3 ag-2, PG9 Ab binder)
COc1cccc(-c2nc(-c3ccc(NC(=O)Cc4ccccc4OC)cc3)no2)c1	none (no result: NR1D1 modulator, NR2E3 ag-2, PG9 Ab binder)
CCC(C)c1ccc(NC(=S)NCc2cccs2)cc1 (stereo not given)	none
C#CC(c1ccccc1)(c1ccccc1)n1ccnc1	none (no result: NR2E3 ag-2)
N#Cc1ccc(Cn2ccc3ccc(-c4ccc5ccn(C(=O)C6CCCCC6)c5c4)cc32)cc1	NR1D1 modulator 36 (no result: NR2E3 ag-1, NR2E3 ag-2, PG9 Ab binder) | Rev-erbA confirm 18
Cc1nonc1NC(=O)CSc1nc2cc(Cl)ccc2c2c1CCCC2	NR1D1 modulator 173 (no result: PG9 Ab binder) | Rev-erbA confirm 132
Cc1ccc(-c2cc(C(=O)NN=Cc3cccc(Oc4ccccc4)c3)[nH]n2)cc1C	none (no result: NR2E3 ag-1, NR2E3 ag-2, PG9 Ab binder)
Cc1ccc2c3c(c(SCC(=O)Nc4nonc4C)nc2c1)CCCC3	NR1D1 modulator 26 | Rev-erbA confirm 39 | RORg counter inactive
CCOC(=O)c1c(NC(=S)NCCc2ccccc2)sc2c1CC(C(C)C)OC2 (stereo not given)	NR1D1 modulator 26 | Rev-erbA confirm 25
CC(C)NC(=O)C1CC(=O)N(CCc2ccc(F)cc2)C1 (stereo not given)	none (no result: NR2E3 ag-2)
O=C(O)c1ccccc1NC(=O)C(c1ccccc1)c1ccccc1	none
CSc1nc(N)nc(SCC(=O)OC(C)C)c1C#N	none
CCOc1ccc(-n2cc(C(=O)Nc3cccc(C)n3)c3cc(OC)c(OC)cc3c2=O)cc1	NR1D1 modulator 35 | Rev-erbA confirm inactive
O=C(Nc1cccc(-c2nc3ncccc3o2)c1)c1sc2cc(Cl)ccc2c1Cl	NR1D1 modulator 31.3 | Rev-erbA confirm 17.4
Cc1ccc(N(Cc2cc3cc(C)ccc3[nH]c2=O)C(=O)c2cccs2)cc1	NR1D1 modulator 47.9 | Rev-erbA confirm 79.4 | RORg counter inactive
O=C(O)CN1C(=O)/C(=C/C=C/c2ccccc2)SC1=S	none
O=C1COc2ccc(C(=O)CSc3nc4ccccc4c(=O)n3-c3ccc(Cl)c(Cl)c3)cc2N1	NR1D1 modulator 25.8 | Rev-erbA confirm inactive
COC(=O)[C@]12CCCCC=C1N(Cc1ccc(OC)cc1)C(=O)[C@@H]2CC(=O)NCc1ccc(C)o1	none (no result: NR2E3 ag-1, NR2E3 ag-2, PG9 Ab binder)
COc1ccc(NC(=S)Nc2cc(C)cc(C)n2)cc1OC	NR1D1 modulator 21.9 | Rev-erbA confirm inactive
COc1ccc(-c2ccc3oc(-c4ccsc4)cc(=O)c3c2)cc1F	NR1D1 modulator 66.1 (no result: NR2E3 ag-2) | Rev-erbA confirm 30.6
O=C1CN(c2nc(-c3ccccc3)c3ccccc3n2)c2ccccc2N1	NR1D1 modulator 34.4 | Rev-erbA confirm inactive
O=C(C1=NN[C@@H]2C(=O)N(Cc3ccccc3)C(=O)[C@H]12)c1ccc([N+](=O)[O-])cc1	NR1D1 modulator 15.9 | Rev-erbA confirm inactive
CCc1nnc(NS(=O)(=O)c2ccc(NS(=O)(=O)c3ccccc3[N+](=O)[O-])cc2)s1	none
O=C(CSc1nc(=O)n2ccccc2n1)N1CCCc2ccccc21	none
NC(=O)OC[C@@H]1[C@H](NC(=O)/C(=N\OCC(=O)O)c2csc(N)n2)C(=O)N1S(=O)(=O)O	none (no result: NR2E3 ag-1, NR2E3 ag-2, PG9 Ab binder)
COc1ccccc1N1C(=O)c2cccc3c(N(C)CCO)ccc(c23)C1=O	NR1D1 modulator 29.9 | Rev-erbA confirm 36.7 | RORg counter inactive
COCCCN=C1NN=C(c2cc(C)n(-c3ccccc3F)c2C)CS1	none
Cc1cc(C)nc(NC(=S)Nc2ccc(Br)cc2Cl)c1	none
Cc1ccccc1N1C(=O)c2cccc3c(N(C)CCO)ccc(c23)C1=O	NR1D1 modulator 40.5 | Rev-erbA confirm 38.0
CCCN1C(=O)/C(=C\C=C2\N(CC)c3ccccc3C2(C)C)SC1=S	NR1D1 modulator 61.7 (no result: NR2E3 ag-2) | Rev-erbA confirm inactive
COC(=O)C1CN(Cc2ccc(F)cc2)CCS(=O)(=O)N1Cc1cn(CCOC(C)=O)nn1 (stereo not given)	none (no result: NR2E3 ag-1, NR2E3 ag-2, PG9 Ab binder)
CN(C)c1ccc(N=C/C=C2/N(C)c3ccccc3C2(C)C)cc1	NR1D1 modulator 25.5 (no result: NR2E3 ag-2) | Rev-erbA confirm inactive
COc1ccc2cc(OCC(=O)NNC(=O)Nc3ccc(OC)c(OC)c3)ccc2c1	none
CNC(=O)c1ccsc1NC(=O)c1sc2ccccc2c1Cl	NR1D1 modulator 95.7 | Rev-erbA confirm 71.8 | RORg counter inactive
Cc1[nH]nc2nc(SCC(=O)NCCC3=CCCCC3)n(-c3ccc(Br)cc3)c(=N)c12	NR1D1 modulator 28.9 | Rev-erbA confirm 30.0 | RORg counter inactive
